Source: ChEMBL document CHEMBL1127593, “14-epi stereoisomers of 25-hydroxy- and 1 alpha,25-dihydroxyvitamin D3: synthesis, isomerization to previtamins, and biological studies” (J Med Chem, 1994)

Experiments:
[1] = Compound was tested for rate constant for the transformation of vitamin to previtamin; format: ADME
Outline: (§1)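 Vitamin/previtamin ratio read by 1H-NMR integration. Kinetics run in triplicate over 59.8–89.7 °C with Arrhenius treatment; 1α-hydroxy analogue run once at 80 °C. Equilibrium constant at 80 °C taken after prolonged heating from either isomer.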

[2] = tested on: vitamin D receptor (Gallus gallus); assay: Compound was evaluated for chick vitamin D receptor relative competitive induces (relative to alpha, 25-(OH2)-D3)
[3] = Compound was tested for the backward reaction of conversion of vitamin D to previtamin D; format: ADME; outline: as §1
[4] = Compound was tested for rate constant for the forward reaction of isomerization of previtamin D to vitamin D; format: ADME; outline: as §1
[5] = Keq (k1/1-k) for the transformation of vitamin D to previtamin D; format: ADME; outline: as §1
[6] = Compound was tested for the backward reaction of conversion of vitamin D to previtaminD; format: ADME; outline: as §1

| Compound | Log A [1] [s-1] | RCI [2] | k-1 [3] [s⁻¹] | k1 [4] [s⁻¹] | Keq [5] | k-1 [6] [s⁻¹] |
| --- | --- | --- | --- | --- | --- | --- |
| C=C1CC[C@H](O)C/C1=C/C=C1\CCC[C@]2(C)[C@@H]([C@H](C)CCCC(C)C)CC[C@@H]12 [CHOLECALCIFEROL] | 10.7 | – | – | – | – | – |
| CC1=C(/C=C\C2=CCC[C@@]3(C)[C@@H]2CC[C@@H]3[C@H](C)CCCC(C)(C)O)CC(O)CC1 (some centres undefined) | – | 0.011 | – | – | – | – |
| CC1=C(/C=C\C2=CCC[C@@]3(C)[C@@H]2CC[C@@H]3[C@H](C)CCCC(C)(C)O)C[C@@H](O)C[C@@H]1O | – | 1.6 | – | – | – | – |
| C=C1/C(=C\C=C2/CCC[C@]3(C)[C@@H]([C@H](C)CCCC(C)(C)O)CC[C@@H]23)C[C@@H](O)C[C@@H]1O [CALCITRIOL] | 9.9 | – | – | 0.000563 | 7.3 | 7.6e-05 |

The remaining lines, values ahead:

| Log A [1] [s-1] | RCI [2] | k-1 [3] [s⁻¹] | k1 [4] [s⁻¹] | Keq [5] | k-1 [6] [s⁻¹] | Compound |
| --- | --- | --- | --- | --- | --- | --- |
| 8.5 | – | 0.000845 | 4.92e-05 | 0.058 | – | C=C1CC[C@H](O)C/C1=C/C=C1\CCC[C@@]2(C)[C@@H]1CC[C@@H]2[C@H](C)CCCC(C)(C)O |
| – | – | – | 0.000502 | 3.8 | 0.000135 | C=C1CC[C@H](O)C/C1=C/C=C1\CCC[C@]2(C)[C@@H]([C@H](C)CCCC(C)(C)O)CC[C@@H]12 [CALCIFEDIOL ANHYDROUS] |
